Assay outcomes: PubChem, Johns Hopkins Ion Channel Center
Rows were chosen to be rich in hits. Some 3.7% of all compounds tested hit in one or more screens of this group.
KCNQ1 block = inhibitors of human KCNQ1 channel, primary screen, cell-based, thallium flux, high-throughput | Potassium voltage-gated channel subfamily KQT member 1 (Homo sapiens), P51787 | CHO-K1 KCNQ1, FluxOR thallium flux fluorescence; hits give high values | B-score at 10 µM | 1.3% of 310,000 active;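 active means compounds whose thallium flux B-score, printed positive for inhibition, exceeds three library SD while starting fluorescence stays within three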;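 further: channel opened by potassium depolarization with thallium stimulus after 20 min compound exposure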
KCNQ1 pot = potentiators or activators of KCNQ1 channel, primary screen, cell-based, thallium flux, high-throughput; B-score at 10 µM; AID 2648, 2010; Potassium voltage-gated channel subfamily KQT member 1 (Homo sapiens), P51787; CHO-K1 KCNQ1, thallium flux FluxOR fluorescence; hits give high values; 0.35% of 310,000 active;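 active means fluorescence ratio B-score, a plate-corrected score, at least three library SD, with initial intensity B-score within 5 SD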
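Test system: CHO-K1 cells stably expressing KCNQ1 / Medium: assay buffer / Also added: depolarizing K+/Tl+ stimulus, K2SO4 and Tl2SO4 each 12.5 mM in 5x stock / Incubation: 90 min dye loading and 20 min compound exposure, both at room temperature / Signal: thallium influx via FluxOR fluorescence, kinetic imaging / Evaluation: B score of baseline-normalized fluorescence ratio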
KCNK3 block = human KCNK3 channel inhibitors, primary screen, CHO cells, FluxOR thallium flux, B-score; Potassium channel subfamily K member 3 (Homo sapiens), O14649; FluxOR fluorescence; hits give low values; B-score at 10 µM; 0.84% of 340,000 active; AID 602410, 2012;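 active means B-score under library mean minus 4 SD, starting fluorescence ratio at most library mean plus 5 SD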;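 further: more negative B-score means stronger inhibition of thallium flux through KCNK3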
Target sequence (O14649 whole entry, looked up): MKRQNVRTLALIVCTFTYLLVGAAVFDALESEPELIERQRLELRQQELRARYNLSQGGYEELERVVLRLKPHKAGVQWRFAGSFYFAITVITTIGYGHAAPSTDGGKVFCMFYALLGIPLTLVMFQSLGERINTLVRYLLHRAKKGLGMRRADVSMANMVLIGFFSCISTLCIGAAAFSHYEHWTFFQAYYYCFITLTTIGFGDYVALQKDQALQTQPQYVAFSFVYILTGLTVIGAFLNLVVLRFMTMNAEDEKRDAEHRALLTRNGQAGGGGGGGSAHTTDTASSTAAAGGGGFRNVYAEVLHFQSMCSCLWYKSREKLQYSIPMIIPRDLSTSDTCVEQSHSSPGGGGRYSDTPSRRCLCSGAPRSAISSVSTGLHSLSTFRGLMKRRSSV
Kir21 inh = inhibitors of mouse Kir2.1 inward-rectifier potassium channel; Inward rectifier potassium channel 2 (Mus musculus), P35561; HEK293-Kir2.1, FluxOR thallium flux fluorescence; hits give low values; B-score at 10 µM; 0.85% of 310,000 active; AID 1672, 2009;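 active means fluorescence ratio B-score at or below minus 3 SD of library scores, with starting-brightness B-score within 2 SD, cut at about -4.2 in these data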;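 further: channel flux triggered by added potassium and thallium sulfate stimulus; B-score of peak minus minimum fluorescence over baseline after thallium stimulus; more negative B-score means stronger Kir2.1 block with less thallium influx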
hERG rescue = hERG rescue from dofetilide block, primary screen, cell-based, CHO-hERG, FluxOR thallium flux, dofetilide IC70 | Voltage-gated inwardly rectifying potassium channel KCNH2 (Homo sapiens), Q12809 | dofetilide IC70 present | activation (rescue from dofetilide block), less the hit threshold, % at 10 µM | 0.51% of 310,000 active;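 active means activation above the mean of controls blocked by dofetilide plus 5 SD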;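 further: thallium influx through hERG after potassium depolarization seen as dye fluorescence rise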
KCNK9 inh = KCNK9 potassium channel inhibitors, primary screen, HEK293 cells, thallium flux | FluxOR thallium flux fluorescence; hits give low values | AID 488922, 2010 | B-score at 10 µM | Potassium channel subfamily K member 9 (Homo sapiens), Q9NPC2 | 1.2% of 310,000 active;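 active means ratio B-score over 3 SD below the library mean, with starting fluorescence within 5 SD of its mean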;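 further: negative B-score means less thallium flux so channel inhibition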
Target sequence (Q9NPC2 whole entry, looked up): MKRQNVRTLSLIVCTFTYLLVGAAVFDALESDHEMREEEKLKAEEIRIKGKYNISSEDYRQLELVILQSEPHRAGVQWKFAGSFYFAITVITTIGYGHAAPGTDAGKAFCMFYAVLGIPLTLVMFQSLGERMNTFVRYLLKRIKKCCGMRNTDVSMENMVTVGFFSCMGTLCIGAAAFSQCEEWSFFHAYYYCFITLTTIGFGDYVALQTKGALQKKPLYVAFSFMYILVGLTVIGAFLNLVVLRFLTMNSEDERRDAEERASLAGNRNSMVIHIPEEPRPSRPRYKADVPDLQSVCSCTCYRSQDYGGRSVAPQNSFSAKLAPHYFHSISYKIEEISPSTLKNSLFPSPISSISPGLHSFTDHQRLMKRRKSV
KCNK3 inh conf = retest of human KCNK3 channel inhibitors, confirmation, CHO cells, FluxOR thallium flux, triplicate | shares compounds with KCNK3 block | FluxOR fluorescence; 0% buffer, 100% carvedilol maximal block | ratio percent of control, % at 10 µM | 99% of 2,400 active | AID 651638, 2012;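 active means ratio percent of control, averaged over triplicates, above buffer control mean plus 5 SD, cut at about 64% in these data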;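 further: ratio is the fluorescence rise from min to max over baseline after thallium stimulus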
KCNK3 noninduced = thallium flux inhibition in non-induced cells, primary screen, counter-screen for KCNK3 inhibitor project, cell-based, non-induced KCNK3 line, FluxOR thallium, triplicate. shares compounds with KCNK3 block. non-induced KCNK3 parental cells; hits give low values. thallium flux ratio (lower = more inhibition) at 10 µM. 40% of 2,400 active;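 active means thallium flux ratio, averaged over three wells, more than 5 SD below the buffer control mean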;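 further: host cells are CHO cells without KCNK3 induction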
Of the large screens only hits and unclear results are named; the others gave an inactive call (follow-up assays come after a bar, where shown).

Cc1cc(NC(=O)c2cc(C(C)C)on2)nn1Cc1ccc(Cl)cc1	KCNK3 block -9.5 | KCNK3 inh conf 105 | KCNK3 noninduced inactive
Cc1ccc(S(=O)(=O)N(C)CC(=O)Nc2ccccc2N2CCCC2)cc1	none (no result: KCNQ1 block, KCNQ1 pot, Kir21 inh, hERG rescue, KCNK9 inh)
CCNc1nc(CSc2ccccc2)nc2sc(C)c(C)c12	none
CC(=O)Nc1ccccc1OCCOc1ccc(Br)cc1	KCNK3 block -12 | KCNK3 inh conf 99 | KCNK3 noninduced inactive
CN(CCOc1ccccc1)CC(=O)Nc1cccc(Br)c1	KCNK3 block -9.2 | KCNK3 inh conf 94 | KCNK3 noninduced inactive
COc1ccccc1C(C)Nc1nc(-c2cccnc2)nc2ccccc12 (stereo not given)	KCNK3 block -11 | KCNK3 inh conf 125 | KCNK3 noninduced inactive
CCOc1ccccc1NC(=O)C(NCCc1ccc(OC)cc1)c1ccccc1 (stereo not given)	KCNQ1 block 6, KCNK3 block -10 | KCNK3 inh conf 132 | KCNK3 noninduced 0.13
CCn1c2ccccc2c2cc(NC(=O)c3ccc(Br)o3)ccc21	KCNK3 block -10.5 | KCNK3 inh conf 115.7 | KCNK3 noninduced inactive
O=C(O)CSc1cc(C(=O)c2ccccc2O)cn2c(=O)c3c4c(sc3nc12)CCCC4	none
c1ccc2c(-c3c[nH]c4ccccc34)c3ccccc3nc2c1	KCNK3 block -10 | KCNK3 inh conf 123 | KCNK3 noninduced inactive
CN(C)c1cccc(C(=O)OCc2cc(=O)oc3cc(O)ccc23)c1	KCNK3 block -9 | KCNK3 inh conf 113 | KCNK3 noninduced inactive
CN1CCSc2ccc(C(=O)NCc3cccc(Br)c3)cc21	KCNK3 block -14.1 | KCNK3 inh conf 120.3 | KCNK3 noninduced 0.156
OC1CCN(c2c3c(nc4cc(-c5cccc(F)c5)nn24)CCCC3)CC1	KCNK3 block -8.9 | KCNK3 inh conf 122 | KCNK3 noninduced inactive
CCCN(CCC)CCNC(=O)c1cc2c(-c3ccccc3F)nn(C)c2s1	none
COc1ccc(N2CCN(C(=O)Cc3cccs3)CC2)cc1	KCNK3 block -9.47 | KCNK3 inh conf 75.0 | KCNK3 noninduced inactive
COc1ccc(CNCC(O)(c2ccc(Cl)cc2)c2ccc(Cl)cc2)cc1	KCNK3 block -9.3 | KCNK3 inh conf 131 | KCNK3 noninduced inactive
Cc1nc(-c2ccccc2)sc1C(=O)CSc1ccc(F)cc1	KCNK3 block -12.6 | KCNK3 inh conf 96.3 | KCNK3 noninduced inactive
CCN(CC)S(=O)(=O)c1ccc(-c2cc(C(=O)OC)sc2C(F)(F)F)cc1	KCNK3 block -9.7 | KCNK3 inh conf 109 | KCNK3 noninduced inactive
CC(=O)Nc1nc(-c2ccc3c(c2)OCO3)cs1	none
Cc1ccc2nc(N/N=C\c3ccc([N+](=O)[O-])o3)nc(-c3ccccc3)c2c1	KCNQ1 block 7, KCNK3 block -11, KCNK9 inh -6.9 | KCNK3 inh conf 147 | KCNK3 noninduced 0.087
O=C(COc1cccc(NC(=O)c2cccc([N+](=O)[O-])c2)c1)c1ccc(Br)cc1	KCNK3 block -11 | KCNK3 inh conf 96 | KCNK3 noninduced 0.15
O=C(CSc1nnc(NC(=O)c2ccccc2[N+](=O)[O-])s1)NC1CCCC1	none
Cc1ccc(NNC(=O)C(O)(c2cccc(C(F)(F)F)c2)c2cccc(C(F)(F)F)c2)cc1	none
CC(c1cccs1)N(Cc1ccco1)C(=S)Nc1ccccc1Cl (stereo not given)	KCNK3 block -9 | KCNK3 inh conf 107 | KCNK3 noninduced inactive
CCOC(=O)C1=C(C)C(c2ccccc2O)NC(=O)N1 (stereo not given)	none
C#CCOc1ccc(/C=C2/C(=O)ON=C2C)cc1Cl	none
CC1=C(C(=O)OC(C)C)C(c2cn(-c3ccccc3)nc2-c2cccs2)NC(=O)N1 (stereo not given)	KCNK3 block -9.5 | KCNK3 inh conf 87 | KCNK3 noninduced inactive
O=C(COC(=O)CN1C(=O)C2CCCCC2C1=O)NC1CCS(=O)(=O)C1 (stereo not given)	none
Cc1noc(C)c1COc1ccccc1C(=O)NCCOc1ccccc1F	none (no result: KCNQ1 block, KCNQ1 pot, Kir21 inh, hERG rescue, KCNK9 inh)
COc1ccc(F)cc1CN1CCN(C(=O)c2ccc(S(=O)(=O)N3CCCCCC3)cc2)CC1	none (no result: KCNQ1 block, KCNQ1 pot, Kir21 inh, hERG rescue, KCNK9 inh)
CC12CCC(=O)N1C(C(=O)Nc1ccccc1F)CS2 (stereo not given)	none
Cc1cc(C)nc(N(C#N)Cc2cccc3ccccc23)n1	KCNK3 block -9.17 | KCNK3 inh conf 74.0 | KCNK3 noninduced inactive
O=C(CSc1nnnn1-c1ccccc1)NCC1(N2CCOCC2)CCCCC1	none (no result: KCNQ1 block, KCNQ1 pot, Kir21 inh, hERG rescue, KCNK9 inh)
O=C(CSc1nnc(Cc2ccccc2)c(=O)[nH]1)Nc1ccccc1	none
O=C(NC(=S)N1CCN(C/C=C/c2ccccc2)CC1)c1cccnc1	none
COc1cccc(N(CC(=O)NC2CCCCC2)C(=O)Cn2nnc(-c3ccc(C)o3)n2)c1	none
Cn1nc(C(F)(F)F)c(CNC(=O)C(C)(C)CCl)c1N1CCOCC1	none
O=C(Nc1ccccc1)C1=C(O)CC(c2ccoc2)CC1=Nc1ccccc1 (stereo not given)	KCNK3 block -8.8 | KCNK3 inh conf 113 | KCNK3 noninduced 0.16
COc1ccc(C(=O)OCc2cc(C)ccc2C)cc1S(=O)(=O)N1CCCC1	KCNK3 block -14 (no result: KCNQ1 block, KCNQ1 pot, Kir21 inh, hERG rescue, KCNK9 inh) | KCNK3 inh conf 93 | KCNK3 noninduced inactive
NS(=O)(=O)c1cccc(Nc2nc3ccccc3nc2NS(=O)(=O)c2ccc(Cl)cc2)c1	none (no result: KCNQ1 block, KCNQ1 pot, Kir21 inh, hERG rescue, KCNK9 inh)
CCCCN1C(=O)C2C(c3ccc(OC)cc3O)NC(CC(C)C)(C(=O)O)C2C1=O (stereo not given)	none
Cc1ccc(NC(=O)c2cccs2)cc1NC(=O)c1ccco1	KCNK3 block -8.8 | KCNK3 inh conf 105 | KCNK3 noninduced inactive
c1ccc(-c2noc(CN3CCN(c4ccccc4)CC3)n2)cc1	none
